Tests used:
[1] = test system: Staphylococcus aureus subsp. aureus RN4220; assay: T>MIC in Staphylococcus aureus RN4220 MutS2 in two-compartment pharmacokinetic/pharmacodynamic model at 600 mg, bid administered as 0.5 hr infusion for 2 days; type: functional
[2] = Apparent volume of distribution in two-compartment pharmacokinetic/pharmacodynamic model at 800 mg, bid administered as 0.5 hrs infusion; type: ADME, organism-based; conditions: iv
[3] = test system: Staphylococcus aureus; assay: Bactericidal activity against 0.5 hrs peripheral compartment culture samples of Staphylococcus aureus RN4220 in two-compartment pharmacokinetic/pharmacodynamic model assessed as effect on bacterial count at 600 mg, bid administered as 0.5 hr infusion; type: functional
How it was run: (§1)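 Two-compartment hollow-fibre model in cation-adjusted, protein-free MH broth, 37°C. Linezolid given as simulated 0.5-h infusion twice daily. Inoculum grown 18 h, concentrated 50-fold and placed in the peripheral compartment 3 h before t0. Peripheral samples at set times counted by dilution plating. First 10-fold dilution not plated, limiting detection to 2–3 log10 CFU/ml. Δlog CFU/ml taken from t0 count. Duplicates.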

[4] = test system: Enterococcus faecalis; assay: Bactericidal activity against 1 hr peripheral compartment culture samples of Enterococcus faecalis ATCC 29212 in two-compartment pharmacokinetic/pharmacodynamic model assessed as effect on bacterial count at 600 mg, bid administered as 0.5 hr infusion; type: functional; how it was run: as §1
[5] = test system: Enterococcus faecalis; assay: Bactericidal activity against 48 hrs peripheral compartment culture samples of Enterococcus faecalis Ef1497 in two-compartment pharmacokinetic/pharmacodynamic model assessed as effect on bacterial count at 600 mg, bid administered as 0.5 hr infusion; type: functional
How it was run: (§2)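 An 18-h culture concentrated 50-fold was injected into the peripheral compartment 3 h pre-sampling (~10^8 CFU/ml E. faecalis, 10^9 S. aureus). Counts came from dilution plating (detection limit 2–3 log10 CFU/ml), expressed as Δlog CFU/ml from treatment start. Run in duplicate.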

[6] = Cmax in two-compartment pharmacokinetic/pharmacodynamic model at 200 mg, bid administered as 0.5 hr infusion over 24 hrs; type: ADME, organism-based; set-up: dose 200 mg; conditions: iv
[7] = test system: Enterococcus faecalis; assay: Bactericidal activity against 13 hrs peripheral compartment culture samples of Enterococcus faecalis Ef1497 MutM3 in two-compartment pharmacokinetic/pharmacodynamic model assessed as effect on bacterial count at 200 mg, bid administered as 0.5 hr infusion; type: functional; how it was run: as §2
[8] = AUC in two-compartment pharmacokinetic/pharmacodynamic model at 800 mg, bid administered as 0.5 hr infusion over 24 hrs; type: ADME; set-up: time < 24 hr, dose 800 mg; conditions: in vivo, iv
[9] = Apparent volume of distribution in two-compartment pharmacokinetic/pharmacodynamic model at 600 mg, bid administered as 0.5 hrs infusion; conditions: iv
[10] = Total clearance in two-compartment pharmacokinetic/pharmacodynamic model at 800 mg, bid administered as 0.5 hrs infusion; type: ADME, organism-based; conditions: iv
[11] = Cmax in two-compartment pharmacokinetic/pharmacodynamic model at 800 mg, bid administered as 0.5 hr infusion over 24 hrs; type: ADME, organism-based; set-up: dose 800 mg; conditions: iv
[12] = test system: Enterococcus faecalis; assay: AUBC (0 to 24 hrs) in Enterococcus faecalis Ef1497 in two-compartment pharmacokinetic/pharmacodynamic model at 600 mg, bid administered as 0.5 hr infusion for 2 days; type: functional
How it was run: (§3)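 Hollow-fibre two-compartment model in cation-adjusted, protein-free MH broth at 37°C. Human total-plasma linezolid profile simulated as 0.5-h infusion every 12 h for 48 h. Concentrated 18-h culture injected into the peripheral compartment 3 h before first sample, giving about 10^8 (E. faecalis) or 10^9 (S. aureus) CFU/ml. Viable counts by dilution plating over 0–24 h. Area indices calculated versus growth control curve. Duplicate runs.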

[13] = Tmax in two-compartment pharmacokinetic/pharmacodynamic model at 200 mg, bid administered as 0.5 hr infusion over 24 hrs; type: ADME, organism-based; conditions: iv
How it was run: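 Two-compartment in vitro hollow-fibre model in cation-adjusted, protein-free Mueller-Hinton broth at 37°C. Human total-plasma linezolid profile simulated as 0.5-h infusion every 12 h for 48 h, computer-controlled syringe pump into central compartment. […] Peripheral samples assayed by validated HPLC-UV (quantification limit 0.39 μg/ml). Tmax read directly from concentration-time profiles. Run in duplicate.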

[14] = test system: Enterococcus faecalis; assay: Bactericidal activity against 48 hrs peripheral compartment culture samples of Enterococcus faecalis Ef1497 MutM3 in two-compartment pharmacokinetic/pharmacodynamic model assessed as effect on bacterial count at 200 mg, bid administered as 0.5 hr infusion; type: functional; how it was run: as §2
[15] = test system: Enterococcus faecalis; assay: Bactericidal activity against 1 hr peripheral compartment culture samples of Enterococcus faecalis Ef1497 in two-compartment pharmacokinetic/pharmacodynamic model assessed as effect on bacterial count at 600 mg, bid administered as 0.5 hr infusion; type: functional; how it was run: as §1
[16] = Apparent volume of distribution in two-compartment pharmacokinetic/pharmacodynamic model at 200 mg, bid administered as 0.5 hrs infusion; type: ADME, organism-based; conditions: iv
[17] = test system: Enterococcus faecalis; assay: T>MIC in Enterococcus faecalis Ef1497 in two-compartment pharmacokinetic/pharmacodynamic model at 600 mg, bid administered as 0.5 hr infusion for 2 days; type: functional
[18] = test system: Enterococcus faecalis; assay: AUBC (0 to 24 hrs) in Enterococcus faecalis Ef1497 MutM3 in two-compartment pharmacokinetic/pharmacodynamic model at 200 mg, bid administered as 0.5 hr infusion for 2 days; type: functional; how it was run: as §3
[19] = test system: Enterococcus faecalis; assay: ABBC (0 to 24 hrs) in Enterococcus faecalis Ef1497 in two-compartment pharmacokinetic/pharmacodynamic model at 600 mg, bid administered as 0.5 hr infusion for 2 days; type: functional; how it was run: as §3
[20] = AUC in two-compartment pharmacokinetic/pharmacodynamic model at 200 mg, bid administered as 0.5 hr infusion over 24 hrs; type: ADME; set-up: dose 200 mg, time < 24 hr; conditions: in vivo, iv
[21] = Volume of distribution at steady state in two-compartment pharmacokinetic/pharmacodynamic model at 800 mg, bid administered as 0.5 hrs infusion; type: ADME, organism-based; conditions: iv, read-out: Vdss
[22] = test system: Enterococcus faecalis; assay: Bactericidal activity against 1 hr peripheral compartment culture samples of Enterococcus faecalis Ef1497 MutM3 in two-compartment pharmacokinetic/pharmacodynamic model assessed as effect on bacterial count at 600 mg, bid administered as 0.5 hr infusion; type: functional; how it was run: as §1
[23] = AUC in two-compartment pharmacokinetic/pharmacodynamic model at 600 mg, bid administered as 0.5 hr infusion over 24 hrs; type: ADME; set-up: dose 600 mg, time < 24 hr; conditions: in vivo, iv
[24] = test system: Enterococcus faecalis; assay: Bactericidal activity against 0.5 hrs peripheral compartment culture samples of Enterococcus faecalis ATCC 29212 in two-compartment pharmacokinetic/pharmacodynamic model assessed as effect on bacterial count at 600 mg, bid administered as 0.5 hr infusion; type: functional; how it was run: as §1
[25] = test system: Enterococcus faecalis; assay: Bactericidal activity against 24 hrs peripheral compartment culture samples of Enterococcus faecalis Ef1497 MutM3 in two-compartment pharmacokinetic/pharmacodynamic model assessed as effect on bacterial count at 200 mg, bid administered as 0.5 hr infusion; type: functional; how it was run: as §2
[26] = Tmax in two-compartment pharmacokinetic/pharmacodynamic model at 800 mg, bid administered as 0.5 hr infusion over 24 hrs; type: ADME, organism-based; conditions: iv
[27] = in vitro; conditions: two-compartment pharmacokinetic/pharmacodynamic model, iv, 600 mg
[28] = test system: Enterococcus faecalis; assay: Bactericidal activity against 1 hr peripheral compartment culture samples of Enterococcus faecalis Ef1497 MutM3 in two-compartment pharmacokinetic/pharmacodynamic model assessed as effect on bacterial count at 200 mg, bid administered as 0.5 hr infusion; type: functional; how it was run: as §1

## CC(=O)NC[C@H]1CN(c2ccc(N3CCOCC3)c(F)c2)C(=O)O1 [LINEZOLID]
[1]
  fT>MIC: 66.6%
[2]
  Vd: 124 L
[3]
  log10CFU/ml: -0.04
[4]
  log10CFU/ml: -0.12
[5]
  log10CFU/ml: 0.39
[6]
  Cmax: 4790 ng/mL
[7]
  log10CFU/ml: 0.23
[8]
  AUC at 24 h: 47700 ng·h/mL
[9]
  Vd: 115 L
[10]
  clearance: 287 mL/min
[11]
  Cmax: 19500 ng/mL
[12]
  AUBC: 215.6 log10CFU/ml.hr
[13]
  Tmax: 30 min
[14]
  log10CFU/ml: 0.79
[15]
  log10CFU/ml: -0.05
[16]
  Vd: 141 L
[17]
  fT>MIC: 69%
[18]
  AUBC: 212.2 log10CFU/ml.hr
[19]
  ABBC: -1.49 log10CFU/ml.hr
[20]
  AUC at 24 h: 10100 ng·h/mL
[21]
  Vd: 104 L
[22]
  log10CFU/ml: -0.01
[23]
  AUC at 24 h: 35400 ng·h/mL
[24]
  log10CFU/ml: 0.04
[25]
  log10CFU/ml: 0.52
[26]
  Tmax: 30 min
[27]
  half-life at 0.5 h: 392 min
[28]
  log10CFU/ml: 0.02

From ChEMBL document CHEMBL1671683, “Activity of linezolid in an in vitro pharmacokinetic-pharmacodynamic model using different dosages and Staphylococcus aureus and Enterococcus faecalis strains with and without a hypermutator phenotype” (Antimicrob Agents Chemother, 2010)
